Shown are actives, neighbours in structure and some others; about 3.3% of the full set was active somewhere.
SIAE primary: blocks human sialic acid acetylesterase. inhibition, % at 9.66 µM. 370,000 compounds, 0.69% hits. Q9HAT2. SIAE FP-Rh probe binding, fluorescence polarization;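 active means inhibition above a cutoff: mean of compounds within the control limits plus 3 SD of those, cut at about 17% in these data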
Target sequence (Q9HAT2 whole entry, looked up): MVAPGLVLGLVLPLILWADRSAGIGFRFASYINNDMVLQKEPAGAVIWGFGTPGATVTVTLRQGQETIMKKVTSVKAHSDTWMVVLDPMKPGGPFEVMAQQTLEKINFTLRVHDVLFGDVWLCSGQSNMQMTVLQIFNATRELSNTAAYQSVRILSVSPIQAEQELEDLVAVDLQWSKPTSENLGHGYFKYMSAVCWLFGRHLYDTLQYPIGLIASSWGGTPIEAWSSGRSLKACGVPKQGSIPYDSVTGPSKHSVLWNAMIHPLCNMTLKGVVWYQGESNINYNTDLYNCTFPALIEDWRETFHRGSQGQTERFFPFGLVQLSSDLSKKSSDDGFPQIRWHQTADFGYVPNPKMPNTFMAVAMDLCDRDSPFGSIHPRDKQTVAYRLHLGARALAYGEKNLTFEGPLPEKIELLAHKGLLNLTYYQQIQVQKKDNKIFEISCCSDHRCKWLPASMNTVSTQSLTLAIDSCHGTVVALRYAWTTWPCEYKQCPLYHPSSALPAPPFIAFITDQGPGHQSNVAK
LEDGF integ inh: blocks HIV-1 LEDGF/p75-dependent DNA integration; TR-FRET IN-LEDGF/p75 DNA integration, Eu/Cy5; inhibition, % at 3.7 µM; 370,000 compounds, 0.64% hits;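 active means inhibition above the screen-wide mean plus 3 SD, cut at about 13% in these data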;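 further: signal is the Cy5 over europium emission ratio at 671 and 618 nm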
TDP2 absorb: blocks human TDP2 phosphodiesterase activity; 370,000 compounds, 0.34% hits; O95551; recombinant TDP2, T5PNP hydrolysis, p-nitrophenol absorbance 415 nm; inhibition, % at 12.8 µM;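 active means inhibition above the mean of all tested compounds plus 3 SD, set per campaign, cut at about 25% in these data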
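Test system: Human TDP2 enzyme | Reagent: 5 mM T5PNP | Compound dosing: 12.8 µM single point, 1% DMSO | Incubation: Enzyme reaction with compound for 2 h at 37 °C | Technique: p-Nitrophenol epi absorbance | Read-out: % inhibition relative to enzyme-containing and enzyme-free wells | Benchmarks: High control without enzyme, low control DMSO plus TDP2 | Replicates: Singlicate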
UHRF1 binding: human UHRF1 methylated DNA binding inhibitors; 370,000 compounds, 0.75% hits; UHRF1 binding to methylated oligo, TR-FRET; Q96T88; inhibition, % at 4.4 µM;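 further: UHRF1 SRA domain binding a hemimethylated CpG hairpin DNA probe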
PRMT1 FP inh: blocks human protein arginine methyltransferase 1; 370,000 compounds, 1.3% hits; inhibition, % at 2.79 µM; Q99873; recombinant PRMT1, activity-based probe fluorescence polarization;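 active means inhibition above about 21% made by adding two undisclosed values, limit read from the data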
MBD2 inh: blocks human MBD2 binding to methylated DNA | Q9UBB5 | TR-FRET, MBD2 binding to methylated oligonucleotide | inhibition, % at 4.4 µM | 370,000 compounds, 0.31% hits | AID 686964; in the data active means inhibition above about 13%
PRMT1 inh conf: confirmation of human PRMT1 inhibitors. shares compounds with PRMT1 FP inh. recombinant His-PRMT1, activity-based probe fluorescence polarization. inhibition, % at 2.79 µM. 3,300 compounds, 42% hits;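 active means mean inhibition across replicates above the hit cutoff derived for the earlier primary screen, cut at about 22% in these data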
UHRF1 DNA bind: UHRF1 methyl-oligo binding inhibition as MBD2 counter-screen. 1,000 compounds, 25% hits. inhibition, % at 4.4 µM. UHRF1 binding to methylated oligonucleotide, TR-FRET. shares compounds with MBD2 inh;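 further: UHRF1 SRA domain binding a labeled hemimethylated CpG hairpin DNA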
MBD2 confirm: confirmation of human MBD2-DBD methylated oligonucleotide binding inhibitors | 1,000 compounds, 26% hits | TR-FRET MBD2-DBD binding to methylated oligonucleotide | inhibition, % at 4.4 µM | shares compounds with MBD2 inh; in the data active means inhibition above about 14%
Of the large screens only hits and unclear results are named; the others gave an inactive call (follow-up assays come after a bar, where shown); ! = not active in a repeat. Unless noted, no stated cut-off is given here; in the data, active means inhibition above about 21%; inactive means the rest.

Cc1ccc(OC(=O)N(C)C[C@H]2OCc3cnnn3CCCC(=O)N([C@H](C)CO)C[C@H]2C)cc1	none
NC(Cc1ccccc1)[P+](=O)O (stereo unspecified)	none
CC[n+]1c(/C=C/N(C)c2ccccc2)sc2ccc(Cl)cc21	PRMT1 FP inh 29 | PRMT1 inh conf inactive
O=C1NS(=O)c2cc([N+](=O)[O-])cc([N+](=O)[O-])c21 (stereo unspecified)	PRMT1 FP inh 38 | PRMT1 inh conf 27
CC[C@H](C)[C@@H]1OC(=O)[C@H](C(C)C)N(C)C(=O)[C@H](C(C)C)NC(=O)[C@@H](C)[C@@H](CCCC#CBr)OC(=O)[C@H](C(C)C)N(C)C(=O)C2CCCN2C1=O (stereo partly specified)	none
COc1ccc(C2=NCC(=S)Nc3ccc(Cl)cc32)cc1Cl	PRMT1 FP inh 40 | PRMT1 inh conf inactive
Cn1c(O)c(C(c2ccncc2)c2c(O)n(C)c(=S)n(C)c2=O)c(=O)n(C)c1=S	PRMT1 FP inh 38 | PRMT1 inh conf inactive
CN1CC[C@@H]2CN[C@H](c3ccccc3Br)C[C@@H]21	none
CCOC(=O)c1cc(CC)sc1/N=C/C1C(=O)NC(=S)NC1=O	PRMT1 FP inh 41 | PRMT1 inh conf inactive
OC1CN2CCCC(O)C2C1O (stereo unspecified)	none
O=C1CC[C@@]2(O)[C@H]3Cc4ccc(O)c5c4[C@@]2(CCN3CC2CC2)C1O5 (stereo partly specified)	none
CN1C(=O)C(=Cc2ccccc2OCc2ccc(C(=O)O)cc2)C(=O)N(C)C1=O	none
CC[C@H](C(N)=O)N1CCCC1=O	none
COc1ccc(/C=C2/C(=O)NC(=O)N(C3CCCCC3)C2=O)cc1CSc1ccccn1	PRMT1 FP inh 26 | PRMT1 inh conf inactive
COc1ccc2c(c1)C13CCCC[C@@H]1C(C2)N(C)CC3 (stereo partly specified)	PRMT1 FP inh 136 | PRMT1 inh conf inactive
Cc1nn(C2CCOC(C)(C)C2)c2c1C(c1ccc(OC(C)C)cc1)SCC(=O)N2 (stereo unspecified)	PRMT1 FP inh 28 | PRMT1 inh conf 41
COc1ccc2c3c([nH]c2c1)[C@H](C=C(C)C)N1C(=O)[C@@H]2CCCN2C(=O)[C@@H]1C3	none
O=C1NC(=O)N(Cc2ccc(F)cc2)C(=O)/C1=C\c1ccc([N+](=O)[O-])s1	PRMT1 FP inh 39 | PRMT1 inh conf 72
CCOC(=O)CNC(=O)N1Cc2cc(Br)ccc2-n2nncc2C1	none
C1=C(c2ccccc2)CCNC1	none
Cn1c(O)c(C(c2ccccn2)c2c(O)n(C)c(=S)n(C)c2=O)c(=O)n(C)c1=S	PRMT1 FP inh 27 | PRMT1 inh conf inactive
O=C1NC(=O)N(CCC2=CCCCC2)C(=O)/C1=C\c1cccs1	PRMT1 FP inh 31 | PRMT1 inh conf inactive
Cc1cc(N2CCNC[C@@H]2C)ccc1N1CC[C@@H](O)C1	PRMT1 FP inh 47 | PRMT1 inh conf inactive
COc1ccc(CN2C(=O)NC(=O)/C(=C/c3ccc([N+](=O)[O-])s3)C2=O)cc1	PRMT1 FP inh 31 | PRMT1 inh conf 66
COc1ccc2nc(-c3ccc(CN4CCC(n5nnc6ccccc65)CC4)cc3)c(-c3ccccc3)nc2c1	none
CN1C(=O)C(=Cc2ccccc2OS(=O)(=O)c2ccccc2)C(=O)N(C)C1=O	PRMT1 FP inh 34 | PRMT1 inh conf inactive
Oc1ccc(C2=CCNCC2)cc1O	PRMT1 FP inh 25 | PRMT1 inh conf 28
Cc1ccc2[nH]c3c(c2c1)CN(C(=O)CN1C[C@H]2C[C@@H](C1)c1cccc(=O)n1C2)CC3	PRMT1 FP inh 50 | PRMT1 inh conf inactive
CN1CCC2(CC1)C(C#N)=C(N)NC(S)=C2C#N	TDP2 absorb 30!, PRMT1 FP inh 31! | PRMT1 inh conf inactive
CN(CC=CCN(C)P(=S)(N1CC1)N1CC1)P(=S)(N1CC1)N1CC1	PRMT1 FP inh 52 | PRMT1 inh conf inactive
CC(C)C(NC(=O)OCc1ccccc1)P(=O)(Oc1ccccc1)Oc1ccccc1 (stereo unspecified)	none
CCOC(=O)c1cc(CC)sc1/N=C/c1c(O)[nH]c(=S)[nH]c1=O	PRMT1 FP inh 81 | PRMT1 inh conf inactive
CC1=NNC(=O)C1Br (stereo unspecified)	PRMT1 FP inh 50 | PRMT1 inh conf 74
CCOC(=O)c1c(/N=C/c2c(O)n(-c3cccc(C)c3)c(=O)[nH]c2=O)sc2c1CCCC2	none
C[C@H]1CNCCN1c1ccc(N2CC[C@@H](O)C2)c(C#N)c1	none
CCCC(C)n1[nH]c(=O)c2c1NC(=O)CSC2c1ccc(OC)cc1 (stereo unspecified)	none
CCC(C)n1c(O)c(C(c2ccccn2)c2c(O)n(C(C)CC)c(=S)[nH]c2=O)c(=O)[nH]c1=S (stereo unspecified)	none
CC(=O)N1c2ccccc2C(c2ccccc2)=NCC1C(=O)NCc1ccccc1 (stereo unspecified)	none
COC1C(C)OC(OC2CC(C)(O)Cc3cc4c(c(O)c32)C(=O)c2c(O)cc3c(c2C4=O)OC2OC3(C)C(O)C(N(C)C)C2O)C(OC)C1(C)OC (stereo unspecified)	UHRF1 binding 97, PRMT1 FP inh 124, MBD2 inh 107 | PRMT1 inh conf 98 | UHRF1 DNA bind 102 | MBD2 confirm 109

Source: PubChem (The Scripps Research Institute Molecular Screening Center)
